The full list was thinned out, with hits kept by preference.
Lung fibro prol: antiproliferative effect on LL 47 fibroblasts – human, LL 47 cells, CellTiter-Glo luminescence, primary screen; LL 47 human lung fibroblast viability, ATP luminescence; hits give low values; viability, % at 10 µM; hit rate 1.1% among 85,000; AID 719, 2007;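 active means viability at or below 50% in the single dose screen; inactive means viability above 50%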;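 further: compound exposure lasted 72 h before the ATP readout; 100% = median luminescence of untreated cell-only wells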
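Material: human lung fibroblast line LL 47, low passage; Evaluation: viability percentage against median untreated-cell control; Buffer or medium: 15% FBS in IMEM; Incubation: 72 h compound exposure at 37 °C after overnight plating; Dosing: 0.1% DMSO in all compound wells; Measured by: CellTiter-Glo luminescence.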
HCT116 bCat-KO: primary screen for growth suppressors in beta-catenin knockout HCT116 cells (colon tumor, human) | AID 818, 2007 | hit rate 1.5% among 140,000 | HCT116 beta-catenin knockout viability, CellTiter-Glo, 60 h; hits give low values | viability, % at 10 µM;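 active means viability at or under a set limit, the compound median less 4 SD, cut at about 6% in these data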;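 further: 0% = Hyamine 1622 control at 20 µM and 100% = untreated cell control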
H69AR inhibit: proliferation blockers of H69AR lung cancer cells, primary screen, cell-based, human, 86K library; H69AR lung tumor viability, ATP luminescence, 72 h; hits give low values; viability, % at 10 µM; hit rate 6% among 85,000; AID 598, 2007;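 active means viability at or below 40%; inactive means viability above 40%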;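 further: multidrug resistant small cell line overexpressing MRP-1 efflux transporter; 100% = mean luminescence of untreated control wells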
HCT116 PTEN-null: growth suppression of PTEN-null HCT116, primary screen, cell-based, CellTiter-Glo; HCT116 PTEN-null viability, 60 h; hits give low values; viability, % at 10 µM; hit rate 1.2% among 140,000;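 active means viability at or below a set limit, 4 SD under the median of all tested compounds, cut at about 3.7% in these data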;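 further: PTEN knockout HCT116 line with beta catenin targeted HCT116 as companion control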
HUVEC prolif 384: inhibitors of HUVEC proliferation, primary screen, cell-based, 384-well. CellTiter-Glo luminescence, 72 h; hits give low values. viability, % at 10 µM (by protocol). hit rate 1.1% among 86,000. AID 648, 2007;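 active means viability at or below 30%; inactive means viability above 30%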;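 further: 100% = median luminescence of DMSO-only cell control wells on each plate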
* marks the source's active call; other numbers are inactive results; x = not tested or not shown.

SMILES	Lung fibro prol	HCT116 bCat-KO	H69AR inhibit	HCT116 PTEN-null	HUVEC prolif 384
CN(C)CCCNC(=O)c1ccc(-c2nc(-c3ccc(Cl)cc3)cs2)cc1	x	1.3*	x	1.5*	x
O=C(CCC1CCCC1)c1c(O)c2ccccc2oc1=O	91	84	81	88	1.8*
COc1cc(/C=C/c2ccc3cccc(OC)c3n2)c(OC(C)=O)c([N+](=O)[O-])c1	94	67	6.1*	65	15*
CC1=CCC2C(=O)N(c3ccccc3OC(=O)c3ccccc3F)C(=O)C2C1 (stereo not drawn)	x	90	x	93	x
COc1ccc(/C=N/Nc2c(Cl)cc(Cl)cc2Cl)cc1CN1CCOCC1	x	86	x	85	x
C/C(=C1/C(=O)N(c2ccc([N+](=O)[O-])cc2)N=C1c1ccccc1)N(C)C	x	3.3*	x	2.2*	x
CN1CCN(c2ccc(S(=O)(=O)N3CCCCC3)cc2NC(=O)c2ccc(C#N)cc2)CC1	x	88	x	88	x
CCOc1cccc(C(=O)Nc2ccc3oc(Cc4ccc(Cl)cc4)nc3c2)c1	85	34	24*	45	73
Cn1nc(-c2ccc(Cl)cc2)c2cc(C(=O)NCCCN3CCCC3)sc21	14*	1.5*	0.9*	1.7*	1.7*
O=C(COC(=O)c1cccc(C(F)(F)F)c1)NCc1ccccc1	x	96	x	97	x
Cc1noc(C)c1CSc1nc2ccccc2c(=O)n1-c1ccccc1	58	17	17*	14	61
COc1ccccc1-c1c(C)nn2c(N3CCN(Cc4ccccc4)CC3)cc(C)nc12	87	33	55	52	90
CCN(CC)C(=O)CC(c1ccc(F)cc1)c1ccc(OC(C)C)cc1 (stereo not drawn)	x	70	x	72	x
COc1ccc(N=C2C(=O)N3c4c(cccc42)C(C)=CC3(C)C)cc1	x	16	x	17	x
COc1ccc(-c2cc(-c3cc(F)ccc3O)[nH]n2)cc1OC	78	32	52	34	44
Cc1cccc(/C=C/C(=O)c2cc(Br)ccc(=O)c2O)c1	x	5.2*	x	8	x
CCN(CC)c1ccc(NC(=O)c2cccnc2)c(C)c1	99	49	40*	38	89
CCN(CC)C(=O)c1c(Cl)nc(C)c([N+](=O)[O-])c1C	x	87	x	93	x
COCCn1nnnc1C(c1cccc(C#N)c1)N1CCCCCC1 (stereo not drawn)	98	90	81	82	97
O=C(COc1c(Br)cc(Br)c2cccnc12)N1CCc2ccccc2C1	97	86	53	93	93
CCOC(=O)c1csc(NC(=O)CSc2nnnn2-c2ccc(OC)cc2)n1	x	78	x	79	x
CN(C#N)c1nc(Cl)nc(Nc2cccc(Cl)c2)n1	x	97	x	97	x
CC(C)(C)C(=O)/C(=C/c1cccc([N+](=O)[O-])c1)n1cncn1	x	0.7*	x	0.5*	x
O=C(CSc1nnc(-c2ccc(F)cc2)c2ccccc12)Nc1ccccc1	x	80	x	75	x
N#Cc1c(NCCN)nc(NCc2ccccc2)c2c1CCN(Cc1ccccc1)C2	83	x	47	x	18*
SMILES	Lung fibro prol	HCT116 bCat-KO	H69AR inhibit	HCT116 PTEN-null	HUVEC prolif 384
Clc1cnc(N/N=C/c2cccs2)c(Cl)c1	49*	86	83	83	69
CC(C)(C)c1ccc(NC(=O)COC(=O)c2ccc(NS(=O)(=O)c3ccc(F)c(F)c3)cc2)cc1	x	88	x	80	x
O=C(CSc1nc2ccccc2nc1SCC(=O)N1CCCCC1)N1CCCCC1	x	81	x	84	x
O=Cc1ccc(OC2OCCOC2Oc2ccc(C=O)cc2)cc1 (stereo not drawn)	x	92	x	89	x
Cc1cc(NC(=O)c2cncc(Br)c2)n(-c2ccccn2)n1	99	103	37*	85	85
COc1ccc(CNc2ccc3c(c2)ncn3-c2ccccc2OC)cc1	98	66	93	56	95
CCCCNC(=O)C(c1ccc(-c2ccccc2)cc1)N(CCN1CCOCC1)C(=O)CCCCCN1C(=O)NC(c2ccc([N+](=O)[O-])cc2)C(C(=O)OCc2ccccc2)=C1C (stereo not drawn)	x	72	x	75	x
O=c1[nH]c2ccccc2n1CCCN1CCN(C(c2ccccc2)c2ccccc2)CC1	75	5.6*	27*	9	78
CCCn1c(N2CCN(S(=O)(=O)Cc3ccccc3)CC2)nc2ccccc21	57	90	39*	90	77
COc1ccc(-n2c(=O)cc(N3CCN(Cc4ccccc4)CC3)[nH]c2=O)cc1	90	88	93	100	88
CCCOc1ccc(C(=O)C(CN2CCOCC2)c2ccccc2)cc1 (stereo not drawn)	46*	2.6*	1.6*	2.1*	3.0*
